Screening data from PubChem BioAssay.
The entries come from a sample that favours hits as a whole.
A1 apoptosis 2 – A1 inhibitors via caspase activation, primary screen, cell-based, luminescence, HTS, two replicates; MEF A1-2A-BIM cells, caspase-Glo luminescence, 3 h; percent of clofoctol response, DMSO zero; caspase activation, % (concentration not given with the values); 24,000 tested, under 10 active; AID 2465, 2010; in the data active means caspase activation above about 5.9%
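Material: A1-2A-BIM-expressing MEF cells. Buffer or medium: RPMI-1640 plus 10% FBS. Incubation: cells settled overnight, compound exposure 3 h at 37 °C, 5% CO2. Signal: Caspase-Glo 3/7 luminescence, 1 h at room temperature.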
T cruzi intra – inhibitors of intracellular Trypanosoma cruzi, primary screen, cell-based, plate reader, single point, set 2. activity score (inhibition), % at 5.01 µM. AID 651903, 2012. intracellular Trypanosoma cruzi in host cells. 4.9% of 22,000 active; in the data active means activity score above about 55%;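 further: parasites and compound incubated about four days before reading; 0% = median of neutral control wells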
INS-1E ATP HTS – protection of INS-1E cells from cytokine death, primary screen, ATP luminescence, single point | AID 488910, 2010 | INS-1E cytokine-induced death, 48 h; normalised: neutral wells 0, positive control 100 | 0.1% of 20,000 active | protection from cytokine-induced ATP loss, % at 10 µM;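 active means mean replicate protection from cytokine-induced ATP loss at least 50% and at least 75% of replicates each reaching 50%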
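Assay system – rat INS-1E insulinoma cell line · Quantity – 8000 cells per well · Buffer or medium – RPMI without phenol red, 5% FBS · Schedule – 48 h co-treatment, 10 min post-lysis read · Technique – luminescent ATP assay (CellTiter-Glo)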
Numbers without * were called inactive; · = not tested or not shown.

SMILES | A1 apoptosis 2 | T cruzi intra | INS-1E ATP HTS
C[C@H](CO)N1C[C@H](C)[C@H](CN(C)Cc2ccccc2)Oc2c(NC(=O)c3ccncc3)cccc2C1=O | -1.2 | 81.1* | -0.8
C[C@H](CO)N1C[C@H](C)[C@@H](CN(C)CC2CCCCC2)Oc2c(NC(=O)NC3CCCCC3)cccc2C1=O | · | 22.8 | -13.1
Cc1ccc(S(=O)(=O)N(C)C[C@@H]2Oc3ccc(NS(=O)(=O)c4ccc(Cl)cc4)cc3CC(=O)N([C@H](C)CO)C[C@H]2C)cc1 | · | -8.7 | 1.5
C[C@H](CO)N1C[C@H](C)[C@@H](CN(C)Cc2ccccc2)Oc2ccc(NC(=O)Nc3ccc4c(c3)OCO4)cc2CC1=O | -0.6 | · | ·
C[C@H]1CN([C@@H](C)CO)C(=O)Cc2cc(NC(=O)Nc3ccc4c(c3)OCO4)ccc2O[C@@H]1CN(C)Cc1ccccc1 | · | 5.3 | 2.6
O=C(CCCCCC(=O)Nc1ccccc1O)N/N=C/c1ccc(O)cc1 | 0.6 | -2.8 | 5.9
C[C@H]1CN([C@@H](C)CO)C(=O)c2cccc(NC(=O)Nc3ccc(F)cc3)c2O[C@@H]1CN(C)C(=O)Nc1ccc(C(F)(F)F)cc1 | -0.6 | -0.7 | 0.8
C[C@@H]1CN([C@@H](C)CO)C(=O)c2cccc(NC(=O)c3ccc(-c4nccs4)cc3)c2O[C@@H]1CN(C)C(=O)Nc1ccc(C(F)(F)F)cc1 | -0.6 | 66.3* | -86.8
C[C@@H]1CN([C@@H](C)CO)C(=O)Cc2cc(NC(=O)C3CC3)ccc2O[C@H]1CN(C)Cc1ccc(-c2ccccc2)cc1 | 0.2 | · | ·
C[C@H](CO)N1C[C@H](C)[C@H](CN(C)C(=O)NC2CCCCC2)Oc2ncc(C#Cc3ccc(F)cc3)cc2C1=O | 2.4 | 33.5 | -19.1
O=C(CCCCC(=O)N/N=C/c1coc2ccccc2c1=O)NO | 1.1 | -1.5 | 24.9
COc1cccc(-n2cc(C(=O)NO)nn2)c1 | -0.9 | · | ·
COc1ccc(S(=O)(=O)Nc2ccc3c(c2)CC(=O)N([C@@H](C)CO)C[C@H](C)[C@@H](CN(C)Cc2ccc(C(=O)Nc4ccccc4N)cc2)O3)cc1 | -0.2 | 57.7* | 1.5
C[C@H](CO)N1C[C@H](C)[C@H](CN(C)Cc2ccccc2)Oc2ccc(NC(=O)Cc3ccccc3)cc2CC1=O | 0.0 | 28.6 | -4.1
C[C@@H]1CN([C@H](C)CO)C(=O)Cc2cc(NS(=O)(=O)c3ccc(Cl)cc3)ccc2O[C@@H]1CN(C)S(=O)(=O)c1cccs1 | · | 73.9* | -5.4
COc1ccc(CN(C)C[C@H]2Oc3ccc(NC(=O)CCN4CCOCC4)cc3C(=O)N([C@H](C)CO)C[C@H]2C)cc1 | · | -27.4 | 11.9
C[C@@H]1CN([C@H](C)CO)C(=O)Cc2cc(NC(=O)Nc3ccc(C(F)(F)F)cc3)ccc2O[C@@H]1CN(C)Cc1ccc(Oc2ccccc2)cc1 | 0.7 | 79.8* | -35.0
CN(CCO)c1ccc(/C=N/NC(=O)CCCCCC(=O)NO)cc1 | 0.4 | · | ·
C[C@@H]1CCCCO[C@@H](CN(C)CC2CCCCC2)[C@H](C)CN([C@@H](C)CO)C(=O)c2cc(NC(=O)Nc3cccc4ccccc34)ccc2O1 | -0.1 | · | ·
COc1ccc(S(=O)(=O)N(C)C[C@@H]2Oc3c(NC(=O)Nc4cccc5ccccc45)cccc3C(=O)N([C@@H](C)CO)C[C@H]2C)cc1 | 0.5 | 8.7 | 81.2*
C[C@H]1CCCCO[C@H](CN(C)C(=O)CCCN(C)C)[C@@H](C)CN([C@@H](C)CO)C(=O)c2cc(NC(=O)c3ccncc3)ccc2O1 | 0.0 | · | ·
C[C@@H]1CN([C@@H](C)CO)C(=O)c2cccc(NC(=O)NC3CCCCC3)c2O[C@H]1CN(C)Cc1ccc(C(F)(F)F)cc1 | · | 84.6* | -6.2
C=C(C)[C@@H]1CC=C(/C=N/NC(=O)CCCCCCC(=O)O)CC1 | 1.3 | -14.2 | 9.8
C[C@H](CO)N1C[C@H](C)[C@H](CN(C)C(=O)Nc2ccc(F)cc2)Oc2ncc(C#Cc3ccc(C(F)(F)F)cc3)cc2C1=O | · | 87.7* | ·
C[C@@H]1CN([C@@H](C)CO)C(=O)c2cccc(NC(=O)c3ccc(-c4nccs4)cc3)c2O[C@H]1CN(C)Cc1ccc(C(=O)Nc2ccccc2N)cc1 | · | 48.1 | 19.3
SMILES | A1 apoptosis 2 | T cruzi intra | INS-1E ATP HTS
C[C@H](CO)N1C[C@H](C)[C@H](CN(C)C(=O)Nc2cccc3ccccc23)Oc2ncc(-c3cccc(C(F)(F)F)c3)cc2C1=O | · | 61.8* | ·
C[C@H](CO)N1C[C@H](C)[C@H](CN(C)Cc2ccc(C(=O)Nc3ccccc3N)cc2)Oc2ccc(NS(=O)(=O)c3cccs3)cc2CC1=O | 0.3 | 64.1* | 40.3
Cc1ccc(S(=O)(=O)N(C)C[C@H]2Oc3c(NC(=O)c4nc5ccccc5s4)cccc3C(=O)N([C@H](C)CO)C[C@@H]2C)cc1 | · | 88.9* | -17.5
O=C(NO)c1ccc(C(=O)N/N=C/c2c[nH]c3ccccc23)cc1 | · | -2.5 | 7.8
C[C@@H]1CN([C@H](C)CO)C(=O)c2cccc(NC(=O)c3cnccn3)c2O[C@@H]1CN(C)Cc1ccc(Cl)c(Cl)c1 | 0.2 | 26.1 | -19.6
C[C@@H]1CN([C@@H](C)CO)C(=O)c2cccc(NC(=O)c3ccncc3)c2O[C@H]1CN(C)Cc1ccc(Oc2ccccc2)cc1 | 0.3 | 80.4* | -6.6
C[C@@H]1CN([C@@H](C)CO)C(=O)Cc2cc(NC(=O)Cc3cn(C)c4ccccc34)ccc2O[C@@H]1CN(C)Cc1ccc(Cl)c(Cl)c1 | · | 69.0* | -45.8
CC12N=C3SCC(=O)N3[C@H](c3ccccc3O1)[C@H]2CO | -0.2 | · | ·
COc1ccc(-c2cn(CC(=O)N3CCOCC3)nn2)cc1OC | 0.2 | · | ·
C[C@H]1CN([C@@H](C)CO)C(=O)c2cc(N(C)C)ccc2O[C@@H]1CN(C)Cc1ccc(C(=O)Nc2ccccc2N)cc1 | · | 33.8 | 29.3
Cc1ccc(S(=O)(=O)Nc2ccc3c(c2)CC(=O)N([C@@H](C)CO)C[C@@H](C)[C@@H](CN(C)S(=O)(=O)c2ccc(C)cc2)O3)cc1 | 1.5 | 61.7* | -5.3
C[C@H](CO)N1C[C@H](C)[C@H](CN(C)Cc2ccccc2)Oc2ccc(NC(=O)Cc3cn(C)c4ccccc34)cc2CC1=O | -0.6 | 7.2 | 1.3
O=C(N/N=C/Cc1ccccc1)c1ccccn1 | -2.2 | 7.5 | 5.0
Cc1cc(C(=O)Nc2cccc3c2O[C@@H](CN(C)CC2CC2)[C@H](C)CN([C@H](C)CO)C3=O)n(C)n1 | -0.8 | 4.1 | 0.6
COc1ccc(C#Cc2ccc3c(c2)[C@]2(C(=O)N3)[C@H](c3ccc(O)cc3)N3[C@H](c4ccccc4)[C@H](c4ccccc4)OC(=O)[C@H]3[C@@H]2C(=O)N2CCN(c3ncccn3)CC2)cc1 | 0.1 | · | ·
C[C@@H]1CN([C@@H](C)CO)C(=O)c2cccc(NC(=O)c3nc4ccccc4s3)c2O[C@H]1CN(C)C(=O)Nc1ccc(C(F)(F)F)cc1 | 0.8 | 83.9* | -10.7
COc1ccc(NC(=O)Nc2ccc3c(c2)C(=O)N([C@H](C)CO)C[C@H](C)[C@H](CN(C)Cc2ccc(C(=O)Nc4ccccc4N)cc2)O3)cc1 | 1.8 | 17.3 | -8.7
C[C@H](CO)N1C[C@H](C)[C@H](CN(C)S(=O)(=O)c2cccc(F)c2)Oc2ncc(Br)cc2C1=O | · | 20.4 | ·
COc1cc(/C=N/NC(=O)c2ccccc2O)cc(OC)c1OC | 0.1 | -32.6 | -41.0
C[C@H](CO)N1C[C@H](C)[C@@H](CN(C)S(=O)(=O)c2ccc(Cl)cc2)Oc2ccc(NC(=O)NC3CCCCC3)cc2CC1=O | -0.7 | · | ·
